Experiment [1] deals with HCT-116. In words: Induction of apoptosis in human HCT116 cells assessed as early apoptotic cells level at 1.5 uM incubated for 24 hrs by 7-AAD and annexin V staining-based flow cytometry (reference value: 4%). It is filed as functional.
Experiment [2] has as its system HCT-116. The experiment can be described thus: Induction of apoptosis in human HCT116 cells assessed as early apoptotic cells level at 0.75 uM incubated for 24 hrs by 7-AAD and annexin V staining-based flow cytometry (reference value: 4%). It is filed as functional. (In flow cytometry, cells or beads pass a laser one at a time.)
Experiment [3] addresses T1, DNA (cytosine-5)-methyltransferase 1 (Mus musculus, UniProt P13864). In words: Inhibition of N-terminal His6-tagged mouse DNMT1 (731 to 1602 residues) expressed in Escherichia coli BL21 (DE3) incubated for 15 mins before addition of [3H]-SAM and poly(dI-dC).poly(dI-dC) by liquid scintillation counting based radioactive methylation assay. A digest of the protocol:
(§1)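 Enzyme was preincubated with compound for 15 min at room temperature, then reacted for 60 min at 37°C. Products were filter-captured, washed and counted by scintillation. IC50 came from a nonlinear dose-response fit; single-point tests used 50 µM.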

The target in experiment [4] is T1, DNA (cytosine-5)-methyltransferase 1. In words: (§2) Binding affinity to N-terminal His6-tagged mouse DNMT1 (731 to 1602 residues) expressed in Escherichia coli BL21 (DE3) by SPR assay. Put shortly:
(§3)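 Measured by SPR at 25°C. Purified mouse DNMT1 was amine-coupled to a CM5 chip in 10 mM sodium acetate pH 5.0 and equilibrated overnight in HBS-EP (10 mM HEPES pH 7.4, 150 mM NaCl, 3 mM EDTA, 0.05% P20, 0.1% DMSO). Serially diluted compounds were injected with 120 s contact and 120 s dissociation, and KD was derived by the instrument evaluation software.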

The target in experiment [5] is DNA (cytosine-5)-methyltransferase 1 (Mus musculus) (UniProt P13864). The description is as §2. A digest of the protocol: as §3
DNA (cytosine-5)-methyltransferase 1 (Mus musculus), sequence (P13864 whole entry, the tested form may be a part): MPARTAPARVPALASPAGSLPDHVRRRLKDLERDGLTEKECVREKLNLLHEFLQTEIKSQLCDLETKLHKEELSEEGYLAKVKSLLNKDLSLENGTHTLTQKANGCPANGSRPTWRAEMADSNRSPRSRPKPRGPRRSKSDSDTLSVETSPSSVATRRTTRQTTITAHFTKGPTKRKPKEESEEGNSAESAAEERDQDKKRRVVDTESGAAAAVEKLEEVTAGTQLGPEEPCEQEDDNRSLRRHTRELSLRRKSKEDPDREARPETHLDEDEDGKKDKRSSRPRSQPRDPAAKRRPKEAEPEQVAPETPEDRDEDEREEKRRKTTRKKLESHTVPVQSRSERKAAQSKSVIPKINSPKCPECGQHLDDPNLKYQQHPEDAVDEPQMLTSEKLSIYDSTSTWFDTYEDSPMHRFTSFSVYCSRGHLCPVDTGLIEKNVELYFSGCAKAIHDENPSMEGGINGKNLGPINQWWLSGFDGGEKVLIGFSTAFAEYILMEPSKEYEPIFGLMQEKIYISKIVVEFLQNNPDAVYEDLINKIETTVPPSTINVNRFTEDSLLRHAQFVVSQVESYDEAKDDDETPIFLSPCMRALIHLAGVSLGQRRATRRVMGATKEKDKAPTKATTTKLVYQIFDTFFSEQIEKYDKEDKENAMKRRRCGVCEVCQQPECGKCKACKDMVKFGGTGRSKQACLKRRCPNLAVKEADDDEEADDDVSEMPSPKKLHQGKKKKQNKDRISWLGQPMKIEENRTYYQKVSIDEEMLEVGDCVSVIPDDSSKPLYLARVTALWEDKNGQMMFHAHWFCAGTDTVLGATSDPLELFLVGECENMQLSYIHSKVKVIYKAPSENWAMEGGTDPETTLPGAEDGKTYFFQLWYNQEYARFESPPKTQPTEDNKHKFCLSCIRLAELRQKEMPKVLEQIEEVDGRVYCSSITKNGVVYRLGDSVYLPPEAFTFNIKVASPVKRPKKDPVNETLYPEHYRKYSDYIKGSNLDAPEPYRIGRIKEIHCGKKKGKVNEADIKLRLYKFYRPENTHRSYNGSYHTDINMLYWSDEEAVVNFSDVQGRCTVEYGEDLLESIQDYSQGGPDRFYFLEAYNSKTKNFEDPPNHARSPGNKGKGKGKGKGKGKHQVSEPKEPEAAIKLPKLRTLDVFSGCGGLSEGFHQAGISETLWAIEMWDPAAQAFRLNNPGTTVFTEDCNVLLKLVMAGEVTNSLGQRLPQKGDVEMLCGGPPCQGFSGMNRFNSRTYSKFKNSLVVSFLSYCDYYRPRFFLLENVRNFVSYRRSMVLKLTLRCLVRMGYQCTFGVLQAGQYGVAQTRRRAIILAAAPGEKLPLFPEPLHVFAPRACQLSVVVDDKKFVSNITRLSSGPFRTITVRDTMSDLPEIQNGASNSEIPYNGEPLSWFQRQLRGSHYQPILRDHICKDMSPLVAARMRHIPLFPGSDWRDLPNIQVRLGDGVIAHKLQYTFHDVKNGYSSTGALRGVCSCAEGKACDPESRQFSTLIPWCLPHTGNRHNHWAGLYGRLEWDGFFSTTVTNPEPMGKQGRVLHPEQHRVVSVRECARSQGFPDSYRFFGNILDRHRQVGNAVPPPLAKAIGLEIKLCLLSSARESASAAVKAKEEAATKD
Experiment [6] has the same target. The experiment can be described thus: Inhibition of N-terminal His6-tagged mouse DNMT1 (731 to 1602 residues) expressed in Escherichia coli BL21 (DE3) at 50 uM incubated for 15 mins before addition of [3H]-SAM and poly(dI-dC).poly(dI-dC) by liquid scintillation counting based radioactive methylation assay. A digest of the protocol:
as §1

The test system of experiment [7] is HCT-116. The experiment can be described thus: Induction of apoptosis in human HCT116 cells assessed as necrotic cells level at 0.75 uM incubated for 24 hrs by 7-AAD and annexin V staining-based flow cytometry (reference value: 0.7%). It is filed as functional.
The test system of experiment [8] is HCT-116. In words: Induction of apoptosis in human HCT116 cells assessed as late apoptotic cells level at 1.5 uM incubated for 24 hrs by 7-AAD and annexin V staining-based flow cytometry (reference value: 3.1%). Format: functional.
The test system of experiment [9] is HCT-116. The experiment can be described thus: Induction of apoptosis in human HCT116 cells assessed as late apoptotic cells level at 0.75 uM incubated for 24 hrs by 7-AAD and annexin V staining-based flow cytometry (reference value: 3.1%). Format: functional.
In experiment [10] the test system is HCT-116. The experiment can be described thus: Induction of apoptosis in human HCT116 cells assessed as viable cells at 1.5 uM incubated for 24 hrs by 7-AAD and annexin V staining-based flow cytometry (reference value: 92.2%). It is filed as functional. The following applies: HCT-116, 24 h, read-out: Activity.
Experiment [11] concerns HCT-116. In words: Induction of apoptosis in human HCT116 cells assessed as early apoptotic cells level at 3 uM incubated for 24 hrs by 7-AAD and annexin V staining-based flow cytometry (reference value: 4%). It is filed as functional.
Experiment [12] has as its system HCT-116. The experiment can be described thus: Induction of apoptosis in human HCT116 cells assessed as viable cells at 3 uM incubated for 24 hrs by 7-AAD and annexin V staining-based flow cytometry (reference value: 92.2%). Format: functional. Conditions: HCT-116, 24 h, read-out: Activity.
Experiment [13] deals with HCT-116. In words: Induction of apoptosis in human HCT116 cells assessed as necrotic cells level at 3 uM incubated for 24 hrs by 7-AAD and annexin V staining-based flow cytometry (reference value: 0.7%). It is filed as functional.
Experiment [14] is described as follows: Binding affinity to DNA (unknown origin) at 0.0625 to 0.5 mM by ethidium bromide dye based agarose gel electrophoresis method.
The test system of experiment [15] is HCT-116. The experiment can be described thus: Induction of apoptosis in human HCT116 cells assessed as necrotic cells level at 1.5 uM incubated for 24 hrs by 7-AAD and annexin V staining-based flow cytometry (reference value: 0.7%). It is filed as functional.
Experiment [16] deals with HCT-116. In words: Induction of apoptosis in human HCT116 cells incubated for 24 hrs by 7-AAD and annexin V staining-based flow cytometry. It is filed as functional, cell-based.
Experiment [17] relates to HCT-116. In words: Induction of apoptosis in human HCT116 cells assessed as viable cells at 0.75 uM incubated for 24 hrs by 7-AAD and annexin V staining-based flow cytometry (reference value: 92.2%). It is filed as functional. The following applies: HCT-116, 24 h, read-out: Activity.
In experiment [18] the test system is HCT-116. In words: Induction of apoptosis in human HCT116 cells assessed as late apoptotic cells level at 3 uM incubated for 24 hrs by 7-AAD and annexin V staining-based flow cytometry (reference value: 3.1%). Format: functional.

Molecules are shown by their SMILES. Active and inactive are the calls of the source. No cut-off for these calls is given here.

T1 sequence (P13864 whole entry, the tested form may be a part): as above

Turning to `CC(C)NCC(O)COC(Cn1c2ccccc2c2ccccc21)Cn1c2ccccc2c2ccccc21` (racemic), the Activity with HCT-116 [1] is 12.5%; with HCT-116 [2], 4.6%; in experiment [5], “Dose-dependent effect”; in the experiment on HCT-116 [7], 0.3%; with HCT-116 [8] it was 10.8%; in the experiment with HCT-116 [9], 4%. The Activity with HCT-116 [11] was 42.7%; in the experiment on HCT-116 [13] it was 2.6%; in the experiment with HCT-116 [15], 0.7%; in the experiment with HCT-116 [16], “Dose-dependent effect”; in the experiment with HCT-116 [18], 27.2%. In [3], the IC50 (as a rule, the point on the concentration scale where inhibition reaches its midpoint) is 1700 nM. In addition, in experiment [4], the Kd (as a rule, the free concentration of one partner at which half of the binding sites on the other are occupied at equilibrium, for simple one-to-one binding) amounted to 910 nM. Besides, the inhibition (commonly the change of the read-out against control, counted positive when it falls) in experiment [6] worked out at 102%. Besides, the viability at 1.5 µM with HCT-116 [10] turned out to be 76%. Further, the viability at 3 µM in the experiment on HCT-116 [12] worked out at 27.5%. The outcome in experiment [14] was inactive. In addition, the viability at 0.75 µM with HCT-116 [17] amounted to 91.1%.
